Results from ChEMBL document CHEMBL2163287, “Nitro seco analogues of the duocarmycins containing sulfonate leaving groups as hypoxia-activated prodrugs for cancer therapy” (J Med Chem, 2012).
The source made the active and inactive calls. No cut-off for these calls is given here.

Experiments:
SiHa [1] = experiment: Antitumor activity against human SiHa cells xenografted in immunocompromized mouse assessed as number of colony forming cells per gram of tumor tissue at 13 umol/kg, iv tumor excised post 18 hrs followed by culturing for 14 days; type: functional
In short: (§1)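 SiHa tumours grown subcutaneously in male mice from 10⁷ cultured cells; randomized at 8−10 mm mean diameter. Compound in phosphate-buffered saline with 4 equiv sodium bicarbonate, given via tail vein at the stated dose, alone or 5 min after 15 Gy whole-body cobalt-60 γ irradiation. Tumours excised 18 h after dosing, cells cultured 14 days for clonogens. Groups of 3 (drug alone) or 5 (radiation + drug).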

SiHa [2] = experiment: Antitumor activity against human SiHa cells xenografted in immunocompromized gamma irradiated mouse assessed as number of colony forming cells per gram of tumor tissue at 13 umol/kg, iv tumor excised post 18 hrs followed by culturing for 14 days; type: functional; in short: as §1
SiHa [3] = experiment: Antitumor activity against human SiHa cells xenografted in immunocompromized gamma irradiated mouse assessed as log cell kill at 13 umol/kg, iv tumor excised post 18 hrs followed by culturing for 14 days under hypoxic condition; type: functional
In short: (§2)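 Male immunocompromised mice bearing subcutaneous tumours (10^7 cultured cells), randomized at 8–10 mm mean diameter. Compound in PBS with 4 equiv sodium bicarbonate given iv (tail vein), alone or 5 min after 15 Gy whole-body cobalt-60 γ-irradiation, which sterilizes oxygenated cells. Tumours excised 18 h after dosing and plated for clonogens for 14 days. n = 3 (vehicle or compound alone) or 5 (irradiated groups).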

HT-29 [4] = experiment: Cytotoxicity against human HT-29 cells under oxic condition after 4 hrs by clonogenic assay; type: functional, cell-based
In short: (§3)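 Cells were exposed to drug in duplicate for 4 h at 37 °C, either aerobic (95% air, 5% CO₂) or in an anaerobic chamber (<0.001% O₂). Medium was αMEM + 10% FCS with added glucose (final 17 mmol/L) and 200 μmol/L 2′-deoxycytidine. Cells were then trypsinized and plated; colonies >50 cells were counted after 14 days (methylene blue). C10 = concentration giving 10% survival vs controls; HCR = C10(oxic)/C10(hypoxic).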

HT-29 [5] = experiment: Cytotoxicity against human HT-29 cells under hypoxic condition after 4 hrs by clonogenic assay; type: functional, cell-based; in short: as §3
HT-29 [6] = experiment: Ratio of C10 for human HT-29 cells under oxic condition to C10 for human HT-29 cells under hypoxic condition by clonogenic assay; type: functional; in short: as §3
HT-29 [7] = experiment: Cytotoxicity against human HT-29 cells under hypoxic condition assessed as inhibition of cell proliferation after 4 hrs by SRB method; type: functional, cell-based; settings: HT-29, 4 h
In short: (§4)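 Log-phase monolayers were exposed 4 h under 20% O₂ or anoxia (<20 ppm O₂), then stained with sulforhodamine B 5 days later. IC50, interpolated as the concentration reducing cell density to 50% of same-plate controls, is given as mean of 3−9 experiments. HCR = IC50(oxic)/IC50(hypoxic), taken as the mean of intraexperiment ratios from 3−6 experiments.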

HT-29 [8] = experiment: Cytotoxicity against human HT-29 cells under oxic condition assessed as inhibition of cell proliferation after 4 hrs by SRB method; type: functional, cell-based; settings: HT-29, 4 h; in short: as §4
HT-29 [9] = experiment: Ratio of IC50 for human HT-29 cells under oxic condition to IC50 for human HT-29 cells under hypoxic condition; type: functional; in short: as §4
SiHa [10] = experiment: Cytotoxicity against human SiHa cells under hypoxic condition assessed as inhibition of cell proliferation after 4 hrs; type: functional, cell-based
In short: (§5)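 Log-phase monolayers were exposed to drug for 4 h, aerobic (20% O2) for line 5 and anoxic (<20 ppm O2) for line 4. Cell density was read by sulforhodamine B staining 5 days later. IC50 was interpolated as the concentration reducing density to 50% of same-plate controls; mean ± SEM of 3–9 experiments.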

SiHa [11] = experiment: Cytotoxicity against human SiHa cells under oxic condition assessed as inhibition of cell proliferation after 4 hrs; type: functional, cell-based; in short: as §5
A549 = experiment: Ratio of IC50 for human A549 cells under oxic condition to IC50 for human A549 cells under hypoxic condition; type: functional
In short: (§6)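 Antiproliferative assay on the cell-line panel: 4 h drug exposure under 20% O₂ or anoxia (<20 ppm O₂), then sulforhodamine B staining after 5 days. HCR = IC50(oxic)/IC50(hypoxic), taken as the mean of intraexperiment ratios from 2−5 experiments.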

C-33-A = experiment: Ratio of IC50 for human C33A cells under oxic condition to IC50 for human C33A cells under hypoxic condition; type: functional; in short: as §6
[12] = Ratio of IC50 for human H1299 cells under oxic condition to IC50 for human H1299 cells under hypoxic condition; type: functional; in short: as §6
NCI-H460 [13] = experiment: Ratio of IC50 for human H460 cells under oxic condition to IC50 for human H460 cells under hypoxic condition; type: functional; in short: as §6
HCT-116 = experiment: Ratio of IC50 for human HCT116 cells under oxic condition to IC50 for human HCT116 cells under hypoxic condition; type: functional; in short: as §6
SiHa [14] = experiment: Antitumor activity against human SiHa cells xenografted in immunocompromized gamma irradiated mouse assessed as number of colony forming cells per gram of tumor tissue at 42 umol/kg, iv tumor excised post 18 hrs followed by culturing for 14 days; type: functional; in short: as §1
SiHa [15] = experiment: Antitumor activity against human SiHa cells xenografted in immunocompromized gamma irradiated mouse assessed as log cell kill at 42 umol/kg, iv tumor excised post 18 hrs followed by culturing for 14 days under hypoxic condition; type: functional; in short: as §2
NCI-H460 [16] = experiment: Toxicity in human H460 cells xenografted immunocompromized mouse at 75 umol/kg, iv; settings: in vivo
NCI-H460 [17] = experiment: Antitumor activity against human H460 cells xenografted in immunocompromized gamma irradiated mouse under hypoxic condition assessed as log cell kill at 75 umol/kg, iv tumor excised post 18 hrs followed by culturing for 14 days; type: functional; in short: as §2
SiHa [18] = experiment: Antitumor activity against human SiHa cells xenografted in immunocompromized mouse assessed as number of colony forming cells per gram of tumor tissue at 42 umol/kg, iv tumor excised post 18 hrs followed by culturing for 14 days; type: functional; in short: as §1
SiHa [19] = experiment: Cytotoxicity against human SiHa cells under hypoxic condition assessed as after 4 hrs by clonogenic assay; type: functional, cell-based; in short: as §3
SiHa [20] = experiment: Cytotoxicity against human SiHa cells under oxic condition after 4 hrs by clonogenic assay; type: functional, cell-based; in short: as §3

| SMILES | IC50 (HT-29 [7]) [nM] | IC50 (HT-29 [8]) [nM] | Ratio IC50 (HT-29 [9]) | IC50 (SiHa [10]) [nM] | IC50 (SiHa [11]) [nM] | Ratio IC50 (A549) | Ratio IC50 (C-33-A) | Ratio IC50 [12] | Ratio IC50 (NCI-H460 [13]) | Ratio IC50 (HCT-116) | Activity (SiHa [19]) | Activity (SiHa [20]) | other results |
| --- | --- | --- | --- | --- | --- | --- | --- | --- | --- | --- | --- | --- | --- |
| COc1ccc(/C=C/C(=O)N2CC(COS(=O)(=O)Cc3ccccc3)c3c2cc([N+](=O)[O-])c2cc(C(N)=O)ccc32)cc1 (stereo not given) | 170 | 7000 | 40 | 46 | 2100 | 34 | 184 | 644 | 104 | 403 | – | – | log10cfu (SiHa [1]): 6.87; log10cfu (SiHa [2]): 4.3; LCK (SiHa [3]): 1.16; Activity (HT-29 [4]): Active; Activity (HT-29 [5]): Active; Ratio (HT-29 [6]): 4090 |
| COc1cc2cc(C(=O)N3CC(COS(C)(=O)=O)c4c3cc([N+](=O)[O-])c3cc(S(=O)(=O)NCCOP(=O)(O)O)ccc43)[nH]c2c(OC)c1OC (stereo not given) | – | – | – | – | – | – | – | – | – | – | – | – | log10cfu (SiHa [14]): 4.38; LCK (SiHa [15]): 0.6; Activity (NCI-H460 [16]): Non-toxic; LCK (NCI-H460 [17]): 0.6; log10cfu (SiHa [18]): 7.15 |
| COc1cc2cc(C(=O)N3CC(COS(=O)(=O)Cc4ccccc4)c4c3cc([N+](=O)[O-])c3cc(S(N)(=O)=O)ccc43)[nH]c2c(OC)c1OC (stereo not given) | 42 | 35000 | 1010 | 180 | 13000 | 20 | 177 | 226 | 0.67 | 193 | – | – | – |
| NC(=O)c1ccc2c3c(cc([N+](=O)[O-])c2c1)N(C(=O)c1cc2cc(OCCO)ccc2[nH]1)CC3COS(=O)(=O)Cc1ccccc1 (stereo not given) | 220 | 22000 | 105 | 240 | 18500 | 38 | 93 | 255 | >114 | 127 | Active | Active | – |
| COc1cc2cc(C(=O)N3CC(COS(=O)(=O)Cc4ccccc4)c4c3cc([N+](=O)[O-])c3cc(C(N)=O)ccc43)[nH]c2c(OC)c1OC (stereo not given) | 16 | 9200 | 1370 | 180 | 990 | 6.7 | 76 | 86 | 32 | 13 | Active | Active | – |
